Laboratory results reported in ChEMBL document CHEMBL1671778, “Synthesis and serotonin transporter activity of 1,3-bis(aryl)-2-nitro-1-propenes as a new class of anticancer agents” (Bioorg Med Chem, 2011).
Activity calls are given as the source filed them. The calls are words filed in the database; no cut-off is given here.

Key:
MUTU-I [1] = test: Induction of apoptosis in human chemosensitive MUTU-I cells assessed as caspase 3/7 activation at 10 uM after 4 hrs; type: functional, cell-based
MUTU-I [2] = test: Induction of apoptosis in human chemosensitive MUTU-I cells assessed as induction of PARP cleavage at 10 uM after 4 hrs; type: functional, cell-based
Summary of the method: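 PARP cleavage by Western blot: 5x10^6 cells pelleted (500 ×g, 5 min), washed, and lysed in Laemmli buffer with protease inhibitors. Lysates run on 8% SDS-PAGE, transferred to PVDF, and probed with anti-PARP detecting full-length 113 kDa and cleaved 85 kDa forms. HRP secondary antibody, chemiluminescence detection.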

[3] = Cytotoxicity against human chemosensitive MUTU-I cells expressing SERT assessed as decrease in cell viability 10 or 50 uM after 24 hrs Alamar blue assay
MUTU-I [4] = test: Induction of apoptosis in human chemosensitive MUTU-I cells assessed as chromatin condensation and membrane bledding at 10 uM after 4 hrs; type: functional, cell-based
Summary of the method: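 Cells at 3x10^5 cells/mL exposed for 4 h or 8 h. 150 µl aliquots were cytocentrifuged onto slides (500 ×g, 2 min), air-dried, methanol-fixed, and stained with eosin Y and methylene blue. Morphology was examined by light microscopy at 60x.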

[5] = Induction of apoptosis in human chemosensitive MUTU-I cells assessed as formation of apoptotic bodies by propidium iodide FACS analysis; type: functional, cell-based
SH-SY5Y [6] = test: Cytotoxicity against human SH-SY5Y cells expressing human SERT assessed as decrease in cell viability after 48 hrs neutral red dye assay; type: functional, cell-based
[7] = molecular target: T1, Sodium-dependent serotonin transporter (Homo sapiens, UniProt P31645); conditions: HEK293, at 1 µM
Target sequence in this assay (P31645 whole entry, looked up): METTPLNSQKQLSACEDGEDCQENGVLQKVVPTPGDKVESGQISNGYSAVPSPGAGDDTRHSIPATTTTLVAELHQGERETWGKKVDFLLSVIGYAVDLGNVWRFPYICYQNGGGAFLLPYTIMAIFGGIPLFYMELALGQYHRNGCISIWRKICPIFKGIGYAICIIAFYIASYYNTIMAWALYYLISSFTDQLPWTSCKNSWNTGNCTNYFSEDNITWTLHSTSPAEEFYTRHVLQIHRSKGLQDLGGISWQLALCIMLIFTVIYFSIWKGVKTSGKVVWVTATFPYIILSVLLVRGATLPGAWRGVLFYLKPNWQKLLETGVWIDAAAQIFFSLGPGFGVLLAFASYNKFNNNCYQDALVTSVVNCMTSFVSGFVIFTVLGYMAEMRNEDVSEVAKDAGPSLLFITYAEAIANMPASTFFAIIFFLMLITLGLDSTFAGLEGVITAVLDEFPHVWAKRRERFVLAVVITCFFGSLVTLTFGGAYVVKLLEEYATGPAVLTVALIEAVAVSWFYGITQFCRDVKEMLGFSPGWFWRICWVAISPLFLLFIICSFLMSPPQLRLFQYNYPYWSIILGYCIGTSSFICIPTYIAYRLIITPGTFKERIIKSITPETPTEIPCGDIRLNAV

DG-75 [8] = test: Induction of apoptosis in human chemoresistant DG75 cells assessed as formation of apoptotic bodies by propidium iodide FACS analysis; type: functional, cell-based
SH-SY5Y [9] = test: Antiproliferative activity against human SH-SY5Y cells after 24 hrs Alamar blue assay; type: functional, cell-based
Summary of the method: (§1)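 Alamar Blue viability: 1-5x10^4 cells/well treated 24 h, then Alamar Blue (pre-warmed) 4-6 h at 37 °C in the dark. Fluorescence read at 590 nm (excitation 544 nm), background of medium plus dye subtracted, untreated cells = 100% viability. Miconazole 10 µM as cell-death control. Range 1 µM-1 mM, triplicate on two independent days. pEC50 from non-linear sigmoidal regression.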

HEK293 [10] = test: Cytotoxicity against human HEK293 cells assessed as decrease in cell viability after 48 hrs neutral red dye assay; type: functional, cell-based; conditions: HEK293, 48 h
Summary of the method: (§2)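 5x10^4 cells/well grown to sub-confluence (24-36 h), then exposed to compound 48 h. Neutral red dye 3+1 h, solubilised in 50% ethanol/1% acetic acid, absorbance 540 nm (690 nm background). Viability as percent of vehicle-treated cells; pEC50 by non-linear sigmoidal regression over 4 concentrations, triplicate on two independent days. Controls 30 mM sodium azide, 2% Triton-X. HEK293-hSERT cells kept in Geneticin, used up to 30 passages.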

[11] = molecular target: T1, Sodium-dependent serotonin transporter; conditions: HEK293, at 100 µM
Target sequence in this assay (P31645 whole entry, looked up): as above

[12] = molecular target: T1, Sodium-dependent serotonin transporter; test: Inhibition of [3H]-serotonin reuptake at human SERT expressed in HEK293 cells after 15 to 20 mins by fluorescence neurotransmitter transporter assay; type: cell-based
Target sequence in this assay (P31645 whole entry): as the sequence (P31645 whole entry, looked up) above

PBMC = test: Cytotoxicity against human PBMC cells assessed as decrease in cell viability 10 or 50 uM after 24 hrs Alamar blue assay; type: cell-based
Summary of the method: (§3)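 1-5x10^4 cells/200 µl given 10 or 50 µM for 24 h (MUTU-I, MDA-MB231, PBMC) or […]. Alamar Blue at 37 °C in the dark 4-6 h, then fluorescence read with 544/590 nm. Media-only background subtracted; untreated cells set as 100% viability. Mean of six points (triplicate, two independent days). PBMCs from a healthy donor, isolated by ficoll density separation.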

MDA-MB-231 = test: Cytotoxicity against human MDA-MB-231 cells assessed as decrease in cell viability 10 or 50 uM after 24 hrs Alamar blue assay; type: functional, cell-based; summary of the method: as §3
DG-75 [13] = test: Cytotoxicity against human chemoresistant DG75 cells expressing SERT assessed as decrease in cell viability 10 or 50 uM after 72 hrs Alamar blue assay; type: functional, cell-based; summary of the method: as §3
HEK293 [14] = test: Cytotoxicity against human HEK293 cells expressing human SERT assessed as decrease in cell viability after 48 hrs neutral red dye assay; type: functional, cell-based; conditions: HEK293, 48 h; summary of the method: as §2
DG-75 [15] = test: Antiproliferative activity against human DG75 cells after 24 hrs Alamar blue assay; type: functional, cell-based; conditions: DG-75, 24 h; summary of the method: as §1

Row | SMILES | Activity (MUTU-I [1]) | Activity (MUTU-I [2]) | IC50 [3] | Activity (MUTU-I [4]) | EC50 [5] | EC50 (SH-SY5Y [6]) | inhibition [7] | EC50 (DG-75 [8]) | EC50 (SH-SY5Y [9]) | EC50 (HEK293 [10]) | inhibition [11] | IC50 [12] | Activity (PBMC) | Activity (MDA-MB-231) | Activity (DG-75 [13]) | EC50 (DG-75 [13]; DG-75, 72 h) | EC50 (HEK293 [14]) | EC50 (DG-75 [15])
1 | CC(=O)O[C@H]1C(=O)[C@@]2(C)[C@H]([C@H](OC(=O)c3ccccc3)[C@]3(O)C[C@H](OC(=O)[C@H](O)[C@@H](NC(=O)c4ccccc4)c4ccccc4)C(C)=C1C3(C)C)[C@]1(OC(C)=O)CO[C@@H]1C[C@@H]2O [PACLITAXEL] | inactive | inactive | 10 nM | inactive |  |  |  |  |  |  |  |  |  |  |  |  |  | 
2 | CSc1ccc(CC(Cc2ccc(SC)cc2)NC=O)cc1 |  |  |  |  | 13 µM | 31.6 µM | 5% | 10 µM | 31.6 µM | > 10 mM | 85% | 15.7 µM | Non-toxic | Active | Active | 31.6 µM | 100 µM | 5.01 mM
